The results in this text go back to BindingDB's records for doi:10.1128/aac.00119-07 (Emory University, 2007).

Test [1] has as its target T1, Reverse transcriptase (Human immunodeficiency virus 1, UniProt Q9WKE8). The test is described as follows: Inhibition of HIV1 LAI reverse transcriptase wild type in presence of 5 mM ATP by heteropolymeric DNA polymerase assay. In short, it runs like this:
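Heteropolymeric DNA assay with 5 mM ATP added: immobilized 18-mer primer, 5′-A12-(GTCA)5 50-mer template, dATP/dGTP/dCTP/BrdUTP at 1.0 μM each, HEPES 50 mM pH 7.3, MgCl2 10 mM. RT 30–100 pM, incubated at 33°C for 180 min. NaOH strand separation, then anti-BrdU-AP detection at 405 nm. IC50 fitted from seven inhibitor concentrations; two to four runs in duplicate.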

Test [2] addresses T1, Reverse transcriptase. The test is described as follows: Inhibition of HIV1 pNL4-3 reverse transcriptase wild type pNL4-3 by heteropolymeric DNA polymerase assay. In short, it runs like this: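 Heteropolymeric assay without ATP: plate-bound 18-mer DNA primer (~110 nM) with 50-mer 5′-A12-(GTCA)5 template (190 nM). dATP, dGTP, dCTP and BrdUTP at 1.0 μM each, in HEPES 50 mM pH 7.3, MgCl2 10 mM. RT 30–100 pM, 33°C for 180 min, then NaOH dehybridization and anti-BrdU-AP tracer read at 405 nm. IC50 from seven triphosphate concentrations; two to four runs in duplicate.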

With `Nc1nc2c(c(=O)[nH]1)NCN2[C@H]1C=C[C@@H](COP(=O)(O)OP(=O)(O)OP(=O)(O)O)C1` [Carbovir-Triphosphate], the IC50 was determined as 0.9 µM on Reverse transcriptase [1] and 1.2 µM against Reverse transcriptase [2].
Regarding `C[C@@H](Cn1cnc2c(N)ncnc21)OCP(=O)(O)OP(=O)(O)OP(=O)(O)O` [Tenofovir diphospahte], the IC50 on Reverse transcriptase [1] was determined as 1.3 µM; on Reverse transcriptase [2] it was 1.2 µM.
